Shown are actives, neighbours in structure and some others; about 2.2% of the full set was active somewhere.
E-selectin induc: induces E-selectin expression in human endothelial cells. hit rate 0.37% among 260,000. activation, % at 7.58 µM. HUVEC E-selectin immunofluorescence imaging; normalized: neutral wells 0, TNF-alpha wells 100;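 active = mean E-selectin-positive cell signal at least 10% of the positive control, reached in at least 60% of replicates, without over 20% cell loss; inconclusive = no rule given, readout overlaps actives, possibly toxicity-flagged; inactive = the rest, including those meeting only one limit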
Target sequence (P16581 whole entry, looked up): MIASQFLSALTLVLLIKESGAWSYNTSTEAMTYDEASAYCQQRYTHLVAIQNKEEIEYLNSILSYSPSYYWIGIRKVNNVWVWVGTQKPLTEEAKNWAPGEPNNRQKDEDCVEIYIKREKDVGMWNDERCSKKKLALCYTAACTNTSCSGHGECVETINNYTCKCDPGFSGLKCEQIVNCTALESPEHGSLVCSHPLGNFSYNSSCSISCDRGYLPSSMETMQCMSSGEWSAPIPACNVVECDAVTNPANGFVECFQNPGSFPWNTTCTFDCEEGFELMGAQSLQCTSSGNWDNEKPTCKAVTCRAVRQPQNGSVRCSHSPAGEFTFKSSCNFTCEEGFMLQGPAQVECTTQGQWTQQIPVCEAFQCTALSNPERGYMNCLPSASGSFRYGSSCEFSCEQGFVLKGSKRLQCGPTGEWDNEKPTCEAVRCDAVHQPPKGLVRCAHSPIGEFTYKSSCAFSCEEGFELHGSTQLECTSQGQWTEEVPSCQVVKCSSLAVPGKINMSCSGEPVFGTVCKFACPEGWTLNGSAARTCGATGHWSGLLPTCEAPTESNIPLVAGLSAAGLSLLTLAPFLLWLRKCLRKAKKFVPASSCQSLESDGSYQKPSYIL
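assay system = HUVEC, human umbilical vein endothelial cells | input = 3,000 HUVEC seeded per well | medium = EGM-2 growth medium on 0.1% gelatin-coated wells | dosing = one compound dose added by pin transfer | signal = immunofluorescence imaging | read-out basis = % PE-positive cells | control set = TNF-alpha, DMSO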
DENV2 CPE: inhibitors of DENV2 cytopathic effect. DENV2-infected cells, cytopathic effect rescue, plate reader. CPE inhibition, % at 9.99 µM. hit rate 1.7% among 350,000; in the data active = CPE inhibition above about 20%, passing the limit was not always enough; inconclusive = no clear call, values can overlap the other calls; tested in BHK-21 cells
Statin myotox sup: protects C2C12 myotubes from simvastatin toxicity; AID 602340; rescue of ATP level, % at 7.49 µM; ATP luminescence, 48 h; scaled: DMSO 0, geranylgeraniol control 100; hit rate 0.78% among 330,000;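 active = mean ATP rescue above about 67%, or every replicate alone reaching that limit, limit read from the data, passing the limit was not always enough; inconclusive = no clear call, values can overlap the other calls; inactive = mean under the limit and some replicate under it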;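 note: myotubes were challenged with 10 µM simvastatin during compound exposure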
Large screens that a line does not name were inactive.

C[C@@H]1CN([C@H](C)CO)C(=O)c2cc(NC(=O)NC3CCCCC3)ccc2O[C@H]1CN(C)S(=O)(=O)c1ccc(Cl)cc1	E-selectin induc 141.0
CN(C)c1ccc2c(c1)[C@H]1C[C@@H](CC(=O)NCc3ccc(Oc4ccccc4)cc3)O[C@H](CO)[C@H]1O2	DENV2 CPE 82 (no result: Statin myotox sup)
Cc1ccc(S(=O)(=O)N(C)C[C@H]2Oc3ccc(NC(=O)Cn4cnnn4)cc3C(=O)N([C@H](C)CO)C[C@H]2C)cc1	none
O=C(CN1C(=O)CCC1=O)Nc1ccc2c3c(cccc13)CC2	Statin myotox sup 92 (no result: E-selectin induc, DENV2 CPE)
CO[C@H]1CN(C)C(=O)c2ccc(NS(=O)(=O)c3ccccc3)cc2OC[C@@H](C)N(Cc2nccs2)C[C@H]1C	none
CC(=O)N[C@@H]1CC[C@H](CCNC(=O)C2CCCC2)O[C@@H]1CO	none
CCC(Sc1nc(C)cc(C)n1)C(=O)Nc1ccc(S(N)(=O)=O)cc1 (configuration not stated)	none
COc1ccc(-c2cc(C3CC3)nc(N)c2C#N)cc1	none (no result: E-selectin induc)
CC1CCCC(C)N1C(=O)Cn1cc(C#N)c2ccccc21 (configuration not stated)	none (no result: E-selectin induc, Statin myotox sup)
O=C(C[C@H]1C=C[C@@H](NC(=O)Nc2ccc3c(c2)OCO3)[C@H](CO)O1)NCCCN1CCOCC1	none
O=[N+]([O-])c1ccc2c(c1)CCO[C@@]21O[C@H](CCO)C[C@H](O)[C@H]1O	none (no result: E-selectin induc, Statin myotox sup)
Cc1ccc(S(=O)(=O)N(C)C[C@@H]2Oc3ccc(NC(=O)NC4CCCCC4)cc3C(=O)N([C@H](C)CO)C[C@@H]2C)cc1	DENV2 CPE 28.5
C[C@@H]1CN([C@@H](C)CO)C(=O)c2cccc(NC(=O)Nc3cccc4ccccc34)c2O[C@@H]1CN(C)Cc1ccc(C(F)(F)F)cc1	none (no result: Statin myotox sup)
CCOC(=O)c1oc2cc(O)c(CC)cc2c(=O)c1-c1cscn1	none
CC(=O)N(CCc1ccccc1)Cc1cc2cc(C)ccc2[nH]c1=O	none (no result: E-selectin induc)
CCNc1c([N+](=O)[O-])c(=O)n(CC)c2ccccc12	none (no result: Statin myotox sup)
C[C@@H]1CN([C@@H](C)CO)C(=O)Cc2cc(NC(=O)Nc3ccccc3)ccc2O[C@H]1CN(C)Cc1ccc(C(=O)O)cc1	none
C/C(=N\NC(=O)c1cc(-c2ccc(C)s2)nc2ccccc12)c1cccnc1	DENV2 CPE inconclusive (no result: E-selectin induc)
C/C=C/c1cnc2c(c1)C(=O)N([C@H](C)CO)C[C@H](C)[C@@H](CN(C)Cc1cccc(C(=O)O)c1)O2	none
C[C@@H]1CCCCO[C@@H](CN(C)Cc2ccncc2)[C@H](C)CN([C@H](C)CO)C(=O)c2cc(NS(=O)(=O)c3ccc(F)cc3)ccc2O1	none (no result: Statin myotox sup)
C[C@@H]1CN([C@@H](C)CO)C(=O)c2cc(NC(=O)NC3CCCCC3)ccc2O[C@@H]1CN(C)C(=O)Nc1ccccc1	none
C[C@H](O)[C@@H]1C(=O)N2CCc3c([nH]c4ccccc34)[C@@H]2C[C@@H]1N(C)Cc1ccc(Cl)cc1	none (no result: E-selectin induc)
COc1ccccc1/C=C/C=O	DENV2 CPE 25.1 (no result: E-selectin induc, Statin myotox sup)
COc1ccc(CN(C)C[C@H]2Oc3ccc(NC(=O)Nc4ccc(C(F)(F)F)cc4)cc3C(=O)N([C@H](C)CO)C[C@@H]2C)cc1	none
C[C@@H]1CN([C@H](C)CO)C(=O)c2cc(NC(=O)Cc3cn(C)c4ccccc34)ccc2O[C@H]1CN(C)Cc1ccc(C(=O)O)cc1	none
O=C(NCCc1c[nH]c2ccccc12)/C(=C/c1ccco1)NC(=O)c1ccco1	none (no result: Statin myotox sup)
N#C[C@H]1[C@@H](c2ccccc2)[C@H](CO)N1S(=O)(=O)Cc1ccccc1	none
C[C@H](CO)N1C[C@H](C)[C@H](CN(C)C(=O)NC2CCCCC2)Oc2ncc(C#CCN(C)C)cc2C1=O	none
COc1ccc([C@H]2CC(=O)C=C(c3ccc(OC(F)(F)F)cc3)C2)cc1	none
C[C@@H]1CCCCO[C@@H](CN(C)C(=O)Nc2cccc3ccccc23)[C@H](C)CN([C@@H](C)CO)C(=O)c2cc(NS(=O)(=O)c3cn(C)cn3)ccc2O1	DENV2 CPE 21 (no result: Statin myotox sup)
O=S1(=O)[C@H]2C[C@@H]3C=C[C@@]2(CN1Cc1ccc(Cl)cc1)O3	DENV2 CPE inconclusive (no result: E-selectin induc)
C[C@@H]1CN([C@@H](C)CO)C(=O)c2cccc(NC(=O)c3ccc(-c4nccs4)cc3)c2O[C@@H]1CN(C)S(C)(=O)=O	DENV2 CPE 24.0 (no result: Statin myotox sup)
COc1ccc(-c2cc3nc(-c4ccccc4)cc(N4CCN(C(=O)c5ccsc5)CC4)n3n2)cc1	DENV2 CPE 62.8
Cc1ccc(S(=O)(=O)N(C)C[C@H]2OCCCC[C@H](C)Oc3ccc(NS(=O)(=O)c4ccc(Cl)cc4)cc3C(=O)N([C@H](C)CO)C[C@H]2C)cc1	none
CC1CN(C(=O)N[C@@H](Cc2ccccc2)C(=O)O)CC(C)O1 (some centres not stated)	Statin myotox sup 85.9 (no result: E-selectin induc, DENV2 CPE)
C[C@H]1CN([C@@H](C)CO)C(=O)c2cc(NS(=O)(=O)c3ccc(F)cc3)ccc2O[C@@H]1CN(C)S(=O)(=O)c1cccs1	Statin myotox sup 81.1
O=C1C=C(c2ccc(F)c(Cl)c2)C[C@@H](c2ccc(F)cc2)C1	DENV2 CPE 23
O=C(O)CCC(=O)NCC(=O)c1ccc(F)cc1	E-selectin induc 70.2 (no result: Statin myotox sup)
CCCN(C)C[C@@H]1Oc2cc(C#CCC(C)C)ccc2S(=O)(=O)N([C@H](C)CO)C[C@@H]1C	DENV2 CPE 34.3
O=C1CNC[C@@H]2[C@@H](c3ccc(C4=CCCC4)cc3)[C@H](CO)N12	none (no result: Statin myotox sup)
C[C@@H]1CN([C@@H](C)CO)C(=O)c2cccc(NC(=O)c3ccc(-c4nccs4)cc3)c2O[C@H]1CN(C)C	DENV2 CPE 73.0
COc1ccccc1N1CCN(C2CCCN(C(=O)c3cccc(-c4ccco4)c3)C2)CC1 (configuration not stated)	DENV2 CPE 44.0
COc1ccc(C(=O)NCC2(c3ccccc3)CCCC2)c(OC)c1	none
CN(C)CCCNC(=O)C[C@@H]1CC[C@H](NC(=O)Cc2cccnc2)[C@H](CO)O1	none
CCCNC(=O)[C@@H]1[C@@H](CO)[C@@H]2Cn3c(ccc(-c4ccccc4F)c3=O)[C@@H]2N1C(=O)CC	none
CC(C)c1onc(C(=O)N2CCOCC2)c1[N+](=O)[O-]	none (no result: E-selectin induc, Statin myotox sup)
O=C(C[C@@H]1CC[C@@H]2[C@H](COC[C@H](O)CN2Cc2cccc(Cl)c2)O1)NCc1cccc(F)c1	none
Cc1ccc2c(c1)nc(NCCO)n2C	Statin myotox sup 91 (no result: E-selectin induc, DENV2 CPE)
C[C@H]1CCCCO[C@H](CN(C)S(=O)(=O)c2ccccc2)[C@@H](C)CN([C@@H](C)CO)C(=O)c2cc(NC(=O)CCCN(C)C)ccc2O1	DENV2 CPE 41.3 (no result: Statin myotox sup)
COc1ccc(-c2[nH]ncc2CNCC(C)(C)N2CCOCC2)cc1F	Statin myotox sup 88.3 (no result: E-selectin induc)
C[C@H](CO)N1C[C@H](C)[C@H](CN(C)CC2CCCCC2)Oc2ccc(NC(=O)Cc3cn(C)c4ccccc34)cc2C1=O	none
Cn1c(=O)c2ncn(CC(=O)Nc3ccc4c5c(cccc35)CC4)c2n(C)c1=O	none (no result: DENV2 CPE)

Screening results as filed in PubChem BioAssay.
